Columns and labels:
[1] = system: Raji cells; experiment: In vitro cytotoxicity; format: cell-based, human; conditions: Raji cells versus Raji/VCR cells, MTT, 72 hours
[2] = In vivo tissue distribution; parameters: species or system Raji/VCR cell bearing BALB/c nude mice; conditions: 10 mg/kg of VCR intravenous
[3] = system: Raji/VCR cell bearing BALB/c nude mice; experiment: In vivo antitumor activity; conditions: 10 mg/kg of VCR intravenously twice a week for 3 weeks, n=6
[4] = Systemic toxicity; format: in vivo, BALB/c nude mice; conditions: tumor-bearing mice, after 3 weeks of administration
Outline: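 BALB/c nude mice (4–6 weeks, 18–22 g) carried subcutaneous right-flank xenografts of vincristine-resistant Raji cells (5×10^7 cells in 100 μL PBS). Mice were randomised into groups of six and dosed intravenously twice a week for 3 weeks with PBS control or test formulations (10 mg/kg drug). Body weight was recorded as a systemic toxicity read-out.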

CC[C@]1(O)C[C@H]2CN(CCc3c([nH]c4ccccc34)[C@@](C(=O)OC)(c3cc4c(cc3OC)N(C=O)[C@H]3[C@@](O)(C(=O)OC)[C@H](OC(C)=O)[C@]5(CC)C=CCN6CC[C@]43[C@@H]65)C2)C1 [Free VCR, vincristine]
In vitro cytotoxicity (in words) [1]: higher cytotoxicity in Raji cells than Raji/VCR cells | Drug distribution over time (in words) [2]: rapidly reached a high level during the first few hours and reduced over time | Tumor volume / tumor growth (in words) [3]: not statistically different from the negative control | Body weight (in words) [4]: reduction in body weight

— article PMC5909786 (Drug Design, Development and Therapy, 2018)
